The target of test [1] is T1, P2Y purinoceptor 1 (Homo sapiens, UniProt P47900). The test can be described thus: Antagonist activity at human P2Y1 receptor in HEK293 cells assessed as intracellular calcium level by FLIPR. Format: functional, cell-based.
The target of test [2] is T1, P2Y purinoceptor 1. The test can be described thus: Displacement of [33P]2-Mes-ADP from human recombinant P2Y1 receptor expressed in human U20S cells. Type of test: cell-based, U2OS. Summed up: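 Membranes from BacMam-transduced U2OS cells expressing human P2Y1, [33P]-2-MeS-ADP radioligand, 0.5 mg WGA-SPA beads. Buffer: 15 mM Hepes, 145 mM NaCl, 0.1 mM MgCl2, 5 mM EDTA, 5 mM KCl. Test compound at various concentrations or DMSO vehicle. Incubated 1 h at room temperature to completion, centrifuged at 2000g, then counted.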

A further test has as its system Platelet. The test can be described thus: Inhibition of ADP-induced human platelet aggregation. Type of test: functional, cell-based. Summed up:
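Washed human platelets preincubated with compound for 5 min, then challenged with 10 µM ADP; aggregation followed by light transmittance aggregometry; IC50 reported.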

This is an account of results in ChEMBL document CHEMBL1152131, “Tetrahydro-4-quinolinamines identified as novel P2Y(1) receptor antagonists” (Bioorg Med Chem Lett, 2008).

The structures appear in SMILES notation.

T1 sequence (P47900 whole entry): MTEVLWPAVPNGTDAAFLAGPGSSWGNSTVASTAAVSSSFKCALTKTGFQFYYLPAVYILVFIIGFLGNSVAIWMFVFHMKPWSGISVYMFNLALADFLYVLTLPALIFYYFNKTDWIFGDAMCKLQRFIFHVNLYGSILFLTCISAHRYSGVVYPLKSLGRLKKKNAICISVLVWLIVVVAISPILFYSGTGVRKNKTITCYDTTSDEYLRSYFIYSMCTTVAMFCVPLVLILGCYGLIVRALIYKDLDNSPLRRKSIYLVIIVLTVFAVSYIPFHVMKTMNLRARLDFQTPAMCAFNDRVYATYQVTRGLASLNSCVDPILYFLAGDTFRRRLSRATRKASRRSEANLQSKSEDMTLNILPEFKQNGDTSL

Broadly, the IC50 is the concentration that gives 50% inhibition. For the molecule `CC[C@@H]1[C@@H](C)[C@H](Nc2ccccc2)c2ccccc2N1C(=O)c1ccccc1`, the IC50 at P2Y purinoceptor 1 [1] was determined as 25000 nM.
For `CC[C@@H]1[C@@H](C)[C@H](Nc2ccccc2)c2ccccc2N1C(=O)Nc1ccc(OC)cc1`, the IC50 at P2Y purinoceptor 1 [1] amounted to 6000 nM.
By Ki is commonly meant the equilibrium dissociation constant of an inhibitor or competing ligand from its target. As for `CC[C@@H]1[C@@H](C)[C@H](Nc2ccccc2)c2ccccc2N1C(=O)Nc1cccc(Cl)c1`, at P2Y purinoceptor 1 [2], the Ki amounted to 300 nM. For the same molecule, on P2Y purinoceptor 1 [1], the IC50 stood at 1000 nM.
On to `CC[C@@H]1[C@@H](C)[C@H](Nc2ccccc2)c2ccccc2N1C(=O)c1ccc(OC)cc1`, for which the Ki on P2Y purinoceptor 1 [2] stood at 400 nM. The 50% inhibitory concentration (IC50) on P2Y purinoceptor 1 [1] worked out at 800 nM.
As for `CC[C@@H]1[C@@H](C)[C@H](Nc2ccccc2)c2ccccc2N1C(=O)c1cccc(OC(F)(F)F)c1`, on P2Y purinoceptor 1 [1], the IC50 is greater than 25000 nM.
Same read-out and setting: with `CC[C@@H]1[C@@H](C)[C@H](Nc2ccccc2)c2ccccc2N1C(=O)Nc1ccccc1Cl` the figure was greater than 25000 nM.
As to `CC[C@@H]1[C@@H](C)[C@H](Nc2ccccc2)c2ccccc2N1C(=O)Nc1cccc(Br)c1`, the Ki at P2Y purinoceptor 1 [2] amounted to 100 nM. Also, the IC50 at P2Y purinoceptor 1 [1] stood at 1000 nM.
On to `CC[C@@H]1C[C@@H](Nc2ccccc2)c2ccccc2N1C(=O)c1ccc(OC)cc1`, for which the 50% inhibitory concentration (IC50) on P2Y purinoceptor 1 [1] is greater than 25000 nM.
With `CC[C@@H]1[C@@H](C)[C@H](Nc2ccccc2)c2ccccc2N1C(=O)c1ccc([N+](=O)[O-])cc1`, the Ki at P2Y purinoceptor 1 [2] worked out at 500 nM. The half-inhibitory concentration (IC50) at P2Y purinoceptor 1 [1] worked out at 1600 nM.
On the same counts, the results for `CC[C@@H]1[C@@H](C)[C@H](Nc2ccccc2)c2ccccc2N1C(=O)c1ccc(OC(F)(F)F)cc1` are 100 nM and 1000 nM.
With `COc1ccc(C(=O)N2C[C@@H](C)[C@H](Nc3ccccc3)c3ccccc32)cc1`, the IC50 at P2Y purinoceptor 1 [1] is 10000 nM.
`CC[C@H]1[C@H](C)[C@@H](Nc2ccccc2)c2ccccc2N1C(=O)Nc1cc(Cl)cc(Cl)c1`: the IC50 on P2Y purinoceptor 1 [1] was greater than 25000 nM.
The same measure, in the same setting: under `COc1ccc(C(=O)N2CC[C@H](Nc3ccccc3)c3ccccc32)cc1` stands greater than 25000 nM.
Regarding `CC[C@@H]1[C@@H](C)[C@H](Nc2ccccc2)c2ccccc2N1C(=O)Nc1cc(Cl)cc(Cl)c1` (stereo in doubt; 16), the Ki on P2Y purinoceptor 1 [2] (u2os) was found to be 70 nM. For the same molecule, the IC50 in the test on Platelet is 504 nM; at P2Y purinoceptor 1 [1] (hek293), 600 nM.
Turning to `CC[C@@H]1[C@@H](C)[C@H](Nc2ccccc2)c2ccccc2N1C(=O)Nc1ccc(Cl)cc1`, the Ki on P2Y purinoceptor 1 [2] stood at 300 nM. The IC50 at P2Y purinoceptor 1 [1] was found to be 2000 nM.
Take `CC[C@@H]1[C@@H](C)[C@H](Nc2ccccc2)c2ccccc2N1C(=O)Nc1cc(Cl)cc(Cl)c1` (stereo in doubt; 6i): at P2Y purinoceptor 1 [2], the Ki was determined as 70 nM. Also, the IC50 at P2Y purinoceptor 1 [1] stood at 600 nM.
Regarding `CC[C@@H]1[C@@H](C)[C@H](Nc2ccccc2)c2ccccc2N1C(=O)c1ccc(Cl)cc1`, the Ki at P2Y purinoceptor 1 [2] is 400 nM. For the same molecule, the IC50 at P2Y purinoceptor 1 [1] stood at 1300 nM.
For `CC[C@@H]1C[C@H](Nc2ccccc2)c2ccccc2N1C(=O)c1ccc(OC)cc1` the same measures were 800 nM and 3200 nM.
As for `CC[C@@H]1[C@@H](C)[C@H](Nc2ccccc2)c2ccccc2N1C(=O)Nc1cccc(OC)c1`, the inhibition constant (Ki) at P2Y purinoceptor 1 [2] was 500 nM. Besides, the IC50 at P2Y purinoceptor 1 [1] worked out at 1600 nM.
With `CC[C@@H]1[C@@H](C)[C@H](Nc2ccccc2)c2ccccc2N1C(=O)Nc1cc(OC)cc(OC)c1`, the Ki at P2Y purinoceptor 1 [2] stood at 200 nM. For the same molecule, the IC50 on P2Y purinoceptor 1 [1] came to 800 nM.
Take `CC[C@@H]1[C@@H](C)[C@H](Nc2ccccc2)c2ccccc2N1C(=O)Nc1ccccc1`: on P2Y purinoceptor 1 [2], the Ki was 400 nM. In addition, on P2Y purinoceptor 1 [1], the 50% inhibitory concentration (IC50) stood at 1600 nM.
For `CC[C@@H]1[C@@H](C)[C@H](N(C)c2ccccc2)c2ccccc2N1C(=O)c1ccc(OC)cc1`, the IC50 on P2Y purinoceptor 1 [1] is greater than 25000 nM.
As to `CC[C@@H]1[C@@H](C)[C@H](Nc2ccccc2)c2ccccc2N1C(=O)c1ccc(Br)cc1`, the Ki on P2Y purinoceptor 1 [2] is 100 nM. The IC50 at P2Y purinoceptor 1 [1] came out at 800 nM.
